# Columns and labels:
# [1] = substrate: CC(C)[C@H](NC(=O)[C@@H](CCCCN)NC(=O)[C@@H](Cc1ccc(O)cc1)NC(=O)[C@H]1CCCN1C(=O)[C@H](Cc1ccc(O)cc1)NC(=O)[C@H]1CCCN1C(=O)[C@H](CCC(=O)O)NC(=O)[C@H](N)CCCCN)C(=O)N[C@H](CCCCN)C(=O)O; assay: Substrate activity at PTP1B (unknown origin); details: Homo sapiens
# In short: (§1)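 Synthetic phosphotyrosine peptides (N-acetylated, C-terminal amide, HPLC-purified) were incubated in vitro with purified PTP1B, and the released inorganic phosphate was detected with the EnzChek phosphate assay kit.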
# [2] = substrate: NCCCC[C@H](NC(=O)[C@H](CCCCN)NC(=O)[C@@H]1CCCN1C(=O)[C@H](Cc1ccc(O)cc1)NC(=O)[C@H]1CCCN1C(=O)[C@H](CCCCN)NC(=O)[C@H](CCCCN)NC(=O)[C@H](CCCCN)NC(=O)[C@@H](N)CCCCN)C(=O)O; assay: Ratio of Kcat to Km for recombinant human N-terminal His-tagged PTP1B (1 to 321 residues) expressed in Escherichia coli BL21(DE3) cells
# [3] = substrate: CC[C@H](C)[C@H](NC(=O)[C@@H]1CCCN1C(=O)[C@H](CO)NC(=O)[C@H](CCCCN)NC(=O)[C@H](Cc1ccc(O)cc1)NC(=O)[C@H]1CCCN1C(=O)[C@@H](NC(=O)[C@@H]1CCCN1C(=O)[C@H](CC(N)=O)NC(=O)[C@H](CCC(=O)O)NC(=O)[C@@H](N)CCC(N)=O)[C@@H](C)CC)C(=O)N[C@@H](CC(N)=O)C(=O)O; assay: (§2) Substrate activity at recombinant human N-terminal His-tagged PTP1B (1 to 321 residues) expressed in Escherichia coli BL21(DE3) cells assessed as inorganic phosphate release after 30 mins by spectrophotometric method; in short: as §1
# [4] = substrate: C[C@@H](O)[C@H](NC(=O)[C@@H](N)CO)C(=O)N[C@@H](CCC(=O)O)C(=O)N1CCC[C@H]1C(=O)N[C@@H](CCC(N)=O)C(=O)N1CCC[C@@H]1C(=O)N[C@@H](Cc1ccc(O)cc1)C(=O)N[C@@H](CCC(N)=O)C(=O)N1CCC[C@H]1C(=O)NCC(=O)N[C@@H](CCC(=O)O)C(=O)N[C@@H](CC(N)=O)C(=O)O; assay: as §2; in short: as §1
# [5] = substrate: CC(C)[C@H](NC(=O)[C@H](CC(=O)O)NC(=O)[C@H](CCC(=O)O)NC(=O)[C@H](CC(N)=O)NC(=O)[C@@H](N)CC(=O)O)C(=O)N1CCC[C@@H]1C(=O)N[C@@H](Cc1ccc(O)cc1)C(=O)N[C@H](C(=O)N[C@@H](Cc1ccccc1)C(=O)N[C@@H](CCCCN)C(=O)N[C@H](C(=O)N1CCC[C@H]1C(=O)O)[C@@H](C)O)[C@@H](C)O; assay: as §2; in short: as §1
# [6] = substrate: CC(C)C[C@@H](N)C(=O)NCC(=O)N[C@@H](CO)C(=O)N[C@@H](CCCNC(=N)N)C(=O)N[C@@H](C)C(=O)N1CCC[C@@H]1C(=O)N[C@H](Cc1ccc(O)cc1)C(=O)N1CCC[C@H]1C(=O)N[C@@H](Cc1cnc[nH]1)C(=O)N[C@H](Cc1ccccc1)C(=O)N[C@H](CS)C(=O)N[C@H](C)C(=O)O; assay: as §2; in short: as §1
# [7] = substrate: CC[C@H](C)[C@H](NC(=O)[C@@H]1CCCN1C(=O)[C@H](CCC(=O)O)NC(=O)[C@H](C)NC(=O)[C@H](Cc1ccc(O)cc1)NC(=O)[C@H]1CCCN1C(=O)[C@H](CC(N)=O)NC(=O)[C@H](CC(=O)O)NC(=O)[C@H](CO)NC(=O)[C@@H]1CCCN1C(=O)[C@@H](N)CC(=O)O)C(=O)N[C@@H](CC(=O)O)C(=O)O; assay: as §2; in short: as §1
# [8] = substrate: CC[C@H](C)[C@H](NC(=O)[C@H](CC(=O)O)NC(=O)[C@H](CCC(=O)O)NC(=O)[C@H](CCC(=O)O)NC(=O)[C@@H](N)CCC(=O)O)C(=O)N1CCC[C@@H]1C(=O)N[C@@H](Cc1ccc(O)cc1)C(=O)N[C@@H](CCC(=O)O)C(=O)N[C@H](C(=O)N[C@@H](CC(C)C)C(=O)N1CCC[C@H]1C(=O)N[C@@H](CC(=O)O)C(=O)O)C(C)C; assay: as §2; in short: as §1
# [9] = substrate: NCCCC[C@H](NC(=O)[C@H](CCCCN)NC(=O)[C@@H]1CCCN1C(=O)[C@H](Cc1ccc(O)cc1)NC(=O)[C@H]1CCCN1C(=O)[C@H](CCCCN)NC(=O)[C@H](CCCCN)NC(=O)[C@H](CCCCN)NC(=O)[C@@H](N)CCCCN)C(=O)O; assay: as §2; in short: as §1
# [10] = substrate: CC[C@H](C)[C@H](N)C(=O)N[C@@H](CCC(=O)O)C(=O)N[C@@H](CC(=O)O)C(=O)N1CCC[C@H]1C(=O)N1CCC[C@@H]1C(=O)N[C@@H](Cc1ccc(O)cc1)C(=O)N1CCC[C@@H]1C(=O)N[C@@H](Cc1ccc(O)cc1)C(=O)NCC(=O)N[C@@H](CC(N)=O)C(=O)N[C@@H](CC(=O)O)C(=O)N[C@@H](CO)C(=O)N[C@@H](CC(=O)O)C(=O)O; assay: as §2; in short: as §1
protein,measurement,setting,value
"Tyrosine-protein phosphatase non-receptor type 1 (Homo sapiens), P18031 (protein) MEMEKEFEQIDKSGSWAAIYQDIRHEASDFPCRVAKLPKNKNRNRYRDVSPFDHSRIKLHQEDNDYINASLIKMEEAQRSYILTQGPLPNTCGHFWEMVWEQKSRGVVMLNRVMEKGSLKCAQYWPQKEEKEMIFEDTNLKLTLISEDIKSYYTVRQLELENLTTQETREILHFHYTTWPDFGVPESPASFLNFLFKVRESGSLSPEHGPVVVHCSAGIGRSGTFCLADTCLLLMDKRKDPSSVDIKKVLLEMRKFRMGLIQTADQLRFSYLAVIEGAKFIMGDSSVQDQWKELSHEDLEPPPEHIPPPPRPPKRILEPHNGKCREFFPNHQWVKEETQEDKDCPIKEEKGSPLNAAPYGIESMSQDTEVRSRVVGGSLRGAQAASPAKGEPSLPEKDEDHALSYWKPFLVNMCVATVLTAGAYLCYRFLFNSNT",Km,[1],12.7 µM
same,kcat/Km,[2],Not Active
same,Km,[3],21.7 µM
same,Km,[4],29.1 µM
same,Km,[5],17.1 µM
same,Km,[6],> 300 µM
same,Km,[7],28.5 µM
same,Km,[8],14.7 µM
same,Km,[9],Not Active
same,Km,[10],20.1 µM

# Reference: ChEMBL document CHEMBL3813641, “Prediction and verification of novel peptide targets of protein tyrosine phosphatase 1B” (Bioorg Med Chem, 2016)
